Measured values of several laboratories.
Observed: cell growth or viability

| Compound | cell line | assay | conditions | endpoint | result |
| --- | --- | --- | --- | --- | --- |
| COc1c(C)cnc(Cn2cnc3c(Cl)nc(N)nc32)c1C | MB002 | – | 7 days | IC50 | 97.4 nM |
| CC(=O)Nc1cccc(-n2c(=O)n(C3CC3)c(=O)c3c(Nc4ccc(I)cc4F)n(C)c(=O)c(C)c32)c1 | Calu-6 | resazurin | 6.25 nM, 72 h | viability | 74.2% |
| CC(=O)c1sc(=NN=C(C)c2c(O)c3ccccc3oc2=O)n(C)c1C | human Skin fibroblast | MTT | 48 h | IC50 | > 100000 nM |
| O=C(NO)c1ccc(CN(c2cnccn2)c2cnccn2)cc1 | B16-F10 | – | – | GI50 | > 20 µM |
| CC(=O)c1c(C)c2cnc(Nc3ccc(N4CCNCC4)cn3)nc2n(C2CCCC2)c1=O | BT-474 | resazurin | – | GI50 | 0.2 µM |
| CC[C@]1(O)C[C@H]2CN(CCc3c([nH]c4ccccc34)[C@@](C(=O)OC)(c3cc4c(cc3OC)N(C=O)[C@H]3[C@@](O)(C(=O)OC)[C@H](OC(C)=O)[C@]5(CC)C=CCN6CC[C@]43[C@@H]65)C2)C1 | MB002 | – | 7 days | IC50 | 11.2 nM |
| CCCCCCCCCC(=O)N[C@@H](Cc1c[nH]c2ccccc12)C(=O)N[C@H](CC(N)=O)C(=O)N[C@@H](CC(=O)O)C(=O)N[C@@H]1C(=O)NCC(=O)N[C@@H](CCCN)C(=O)N[C@@H](CC(=O)O)C(=O)N[C@H](C)C(=O)N[C@@H](CC(=O)O)C(=O)NCC(=O)N[C@H](CO)C(=O)N[C@@H]([C@H](C)CC(=O)O)C(=O)N[C@@H](CC(=O)c2ccccc2N)C(=O)O[C@@H]1C | KB 3-1 | WST-1 | – | Kb | > 64000 nM |
| CC(=O)c1c(C)c2cnc(Nc3ccc(N4CCNCC4)cn3)nc2n(C2CCCC2)c1=O | MB002 | – | 7 days | IC50 | 10.8 nM |
| CO[C@]1(C(=O)N[C@@H](C)c2ccc(-n3cc(F)cn3)nc2)CC[C@H](c2nc(C)cc(Nc3cc(C)[nH]n3)n2)CC1 | BT-474 | ATP luminescence | 72 h | GI50 | > 10 µM |
| CC(C)C[C@H](NC(=O)[C@H](Cc1ccccc1)NC(=O)c1cnccn1)B(O)O | SW948 | ATP luminescence | – | IC50 | 12 nM |
| Nc1cc(C(F)(F)F)c(-c2cc(N3CCOCC3)nc(N3CCOCC3)n2)cn1 | MB002 | – | 7 days | IC50 | 172 nM |
| COc1cc(Nc2nccc(-c3cnn4nc(OC)ccc34)n2)cc(C(F)(F)F)c1 | SK-LU-1 | ATP luminescence | – | IC50 | 1100 nM |
| CC(=O)OC[C@H]1O[C@@H]([S-])[C@H](OC(C)=O)[C@@H](OC(C)=O)[C@@H]1OC(C)=O.CCP(CC)CC.[Au+] | KB 3-1 | WST-1 | – | Kb | 100 nM |
